Broadly, the inhibition is the drop in the measured response relative to a control, in per cent.

Structures are written as SMILES. Activity calls are given as the source filed them. No cut-off for these calls is given here. Bounds are passed on as bounds.

The test system of series [1] is Human alphaherpesvirus 1. The series is described as follows: Antiviral activity against ACV-resistant Herpes simplex virus 1 AR-29 infected in African green monkey Vero cells assessed as inhibition of viral infection at 25 ug/ml measured after 72 hrs by crystal violet staining based plaque reduction assay relative to control. Type of series: functional. As to conditions: Human alphaherpesvirus 1, AR-29, Vero. The procedure, abridged: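 Plaque reduction in Vero cells. Mangiferin at 3.12, 6.25, 12.5 or 25 μg/mL is added at infection (0 h) with HSV-1 (10^5 PFU/mL). Agarose overlay with 25 mM MgCl2, 72 h at 37 °C/5% CO2, 20% formaldehyde fix, 0.5% crystal violet stain. %VI is taken against virus control. IC50 comes from linear regression of inhibition curves. Triplicate independent experiments.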

Series [2] is described as follows: Selectivity index, ratio of CC50 for African green monkey Vero cells to IC50 for Herpes simplex virus 1 AR-29 infected in African green monkey Vero cells. Type of series: toxicity. The conditions noted are these: read-out: Ratio CC50/IC50. In a few lines:
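SI = CC50 (Vero, MTT, 72 h) / IC50 from plaque reduction with mangiferin added at infection (0 h) against HSV-1 AR-29 or KOS; IC50 by linear regression of viral inhibition curves.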

The test system of series [3] is Human alphaherpesvirus 1. The series can be described thus: Virucidal activity against ACV-resistant Herpes simplex virus 1 AR-29 infected in African green monkey Vero cells assessed as inhibition of viral inhibition at 3.12 to 25 ug/mL measured after 1 hr by plaque reduction assay. Format: functional, organism-based. In a few lines:
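HSV-1 AR-29 suspension is incubated with mangiferin (3.12–25 μg/mL) for 1 h at 37 °C, then titrated by plaque reduction on Vero cells. Agarose/MgCl2 overlay, 72 h, crystal violet stain. %VI is taken against virus control. Triplicate independent experiments.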
(In general: Plaques are areas of infected cells; plaque reduction assays count them against a control.)

The subject of series [4] is Human alphaherpesvirus 1. The series can be described thus: Antiviral activity against ACV-sensitive Herpes simplex virus 1 KOS infected in African green monkey Vero cells assessed as inhibition of viral adsorption at 25 ug/mL preincubated for 30 mins and measured after 1 hr by plaque reduction assay. Format: functional, organism-based. The conditions noted are these: strain KOS. In a few lines:
(§1)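 Vero cells pre-chilled 30 min at 4 °C, then given mangiferin (3.12–25 μg/mL) together with HSV-1 KOS (10^5 PFU/mL); 1 h adsorption at 4 °C, then plaque reduction: agarose/DMEM overlay with 25 mM MgCl2, 72 h at 37 °C, formaldehyde fixation, crystal violet stain. %VI = 1 − PFU treated/PFU virus control; triplicate independent experiments.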

The test system of series [5] is Human alphaherpesvirus 1. The series is described as follows: Antiviral activity against ACV-sensitive Herpes simplex virus 1 KOS infected in African green monkey Vero cells assessed as inhibition of viral adsorption at 3.12 ug/mL preincubated for 30 mins and measured after 1 hr by plaque reduction assay relative to control. Format: functional. The conditions noted are these: Human alphaherpesvirus 1, strain KOS. The procedure, abridged: as §1

In series [6] the test system is Human alphaherpesvirus 1. The series can be described thus: Antiviral activity against ACV-sensitive Herpes simplex virus 1 KOS infected in male Balb/c mouse assessed as reduction in ulcerated lesion at 0.7% w/w applied topically 5 times a day at 3 hrs interval for 10 days measured on day 5 post infection. Format: functional, organism-based. The conditions noted are these: strain KOS. In a few lines: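 Balb/c mice (5 weeks, 22–27 g; six per group, sexes tested separately) had the right mid-flank depilated under i.p. anaesthesia and needle-scarified 24 h later. They were inoculated with 70 μL HSV-1 KOS (10^5 PFU/mL). From 4 h post-infection, O/W emulsion with 0.7% w/w mangiferin or ACV cream (50 mg/g) was applied topically 5 times daily for 10 days. Lesions were scored daily.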

The test system of series [7] is Human alphaherpesvirus 1. The series is described as follows: Antiviral activity against ACV-resistant Herpes simplex virus 1 AR-29 infected in male Balb/c mouse assessed as reduction in zosteriform lesion at 0.7% w/w applied topically 5 times a day at 3 hrs interval for 10 days measured on day 5 post infection. Format: functional, organism-based. In a few lines: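 Balb/c mice, 5 weeks old, six per group. Right mid-flank depilated under i.p. anaesthesia, needle-scarified 24 h later and inoculated with 70 μL HSV-1 AR-29 (10^5 PFU/mL). Topical 0.7% w/w O/W emulsion or ACV cream (50 mg/g) starts 4 h post-infection, 5 times daily for 10 days. Lesions are scored daily.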

Take `O=c1c2cc(O)c(O)cc2oc2cc(O)c([C@@H]3O[C@H](CO)[C@@H](O)[C@H](O)[C@H]3O)c(O)c12` [MANGIFERIN]: the inhibition at 25 µg/mL with Human alphaherpesvirus 1 [1] came out at 100%. The selectivity ratio in series [2] is greater than 172. For the same compound, the inhibition result in the series with Human alphaherpesvirus 1 [3] and with Human alphaherpesvirus 1 [4] was “Active” in each case. The inhibition at 3.12 µg/mL in the series with Human alphaherpesvirus 1 [5] turned out to be 29.2%. Moreover, in the series with Human alphaherpesvirus 1 [6], the result was inactive. In addition, the result in the series with Human alphaherpesvirus 1 [7] was Active.

The values above are taken from ChEMBL document CHEMBL4610063, “Mangiferin: A promising natural xanthone from Mangifera indica for the control of acyclovir - resistant herpes simplex virus 1 infection” (Bioorg Med Chem, 2020).
